Measurements collected from several papers.
Compare with care: the assays were run in different laboratories.
Target: Serine/threonine-protein kinase 33 (STK33, Homo sapiens, UniProt Q9BYT3)

| SMILES | assay | conditions | endpoint | result |
| --- | --- | --- | --- | --- |
| Cc1cc(NC(=O)c2cccc3cc(-c4cccc5[nH]nc(N)c45)ccc23)ccc1F | enzyme activity, inhibitor | 0.1 µM | activity vs control | 126% |
| CN1CC(Oc2cnc(C#N)cc2-c2ccn3nc(NC(=O)C4CC4)cc3c2)C1 | enzyme activity, inhibitor | 1 µM | inhibition | -3% |
| Cc1nccc(COC(=O)N2C[C@@H]3[C@@H](CNC(=O)c4ccc5[nH]nnc5c4)[C@@H]3C2)n1 | cell-free assay, competition with immobilised ligand | 1 µM | remaining binding | 93% |
| CCN(CC)c1ccc(C2=NNC(=O)CC2C)cc1[N+](=O)[O-] (stereo not shown) | enzyme activity, inhibitor | 10 µM | remaining activity | 102% |
| Cc1ccc(Nc2nccc(N(C)c3ccc4c(C)n(C)nc4c3)n2)cc1S(N)(=O)=O | enzyme activity, inhibitor | 10 µM | inhibition | 34% |
| Cn1cnc(Br)c1C1=CN(c2ncnc3[nH]cnc23)CCS1 | enzyme activity, inhibitor, radiometric | 2 µM | inhibition | 78.4% |
| FC(F)(F)Oc1cccc(-c2cnc3ccc(-c4ccncc4)nn23)c1 | enzyme activity, inhibitor, radiometric | 1 µM | activity vs control | 95% |
| COc1cc(Cl)c(C(=O)N[C@@H](CN[C@H]2CC[C@@H](N)CC2)Cc2ccc(C#N)cc2)cc1-c1ccc(CN[C@H](C)c2ccc(C)cc2)o1 | enzyme activity, inhibitor | 1 µM | remaining activity | 99% |
| O=C(Nc1cnn(-c2csc(C(=O)NC3COC3)c2)c1)Nc1ccccc1Cl | enzyme activity, inhibitor | 5 µM | remaining activity | 99.3% |
| CCCS(=O)(=O)Nc1ccc(F)c(C(=O)c2c[nH]c3ncc(-c4ccc(Cl)cc4)cc23)c1F | enzyme activity, inhibitor | 1 µM | inhibition | < 10% |
| Cc1cc(NC(=O)c2cccc(S(F)(F)(F)(F)F)c2)cc(-n2ccn3nc(-c4cccnc4)cc23)c1 | cell-free assay, competition with immobilised ligand | 1 µM | remaining binding | 87.8% |
| Cc1ccc(NC(=O)c2ccc(C)c(C(F)(F)F)c2)cc1C#Cc1nn(C2CCC(O)CC2)c2ncnc(N)c12 (stereo not shown) | cell-free assay | 10 µM | remaining signal | 109% |
| COc1cc(Nc2cnc(C#N)c(O[C@H](C)CN(C)C)n2)ncc1-c1cnn(C)c1 | enzyme activity, inhibitor, radiometric | 1 µM | remaining activity | 59% |
| CCc1ccccc1C(=O)Nc1n[nH]c2c(C)c(F)c(C3C(C#N)=C(C)N(C)C(C)=C3C#N)cc12 | cell-free assay, competition with immobilised ligand | 1 µM | remaining binding | 100% |
| CC(C)(O)[C@H]1CC[C@H](Nc2ccc3ncc(-c4cccc(C(F)(F)F)c4)n3n2)CC1 | enzyme activity, inhibitor | 1 µM | remaining activity | 40.5% |
| COc1cc(-c2cn(C3CCc4ccccc4N(CC(F)(F)F)C3=O)nn2)ccc1-n1ccc(C)n1 (stereo not shown) | cell-free assay, competition with immobilised ligand | 1 µM | remaining binding | 100% |
| Nc1ncnc2occ(-c3ccc(NC(=O)Nc4cc(C(F)(F)F)ccc4F)cc3)c12 | enzyme activity, inhibitor | 20 µM | remaining activity | 4.3% |
| CCS(=O)(=O)c1cc2cc(C[C@@](O)(CC(C)(C)c3ccc(F)cc3C(N)=O)C(F)(F)F)[nH]c2cn1 | cell-free assay, competition with immobilised ligand | 1 µM | remaining binding | 91% |
| Cn1cncc1C1=CN(c2ncnc3[nH]cnc23)CCS1 | enzyme activity, inhibitor, radiometric | 2 µM | inhibition | 80.5% |
